Article PMC9283305 (Nitric oxide : biology and chemistry, 2022)
Like-named read-outs stand apart in the source and are kept apart here.

Experiments:
[1] = Nitrite reduction to NO by ferrous globins in the presence of excess dithionite; format: biochemical, human; conditions: for Nitrite reductase reaction rate constant: 37°C, 100 mM sodium phosphate, pH 7.4, excess dithionite
How it was run: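 Ran in 100 mM sodium phosphate, pH 7.4, 37 °C, with 2.5 mM dithionite to keep heme ferrous and remove O2. Globin (2–10 μM) was mixed with nitrite, typically 1–10 mM, or 250 μM–2 mM for distal-His mutants. Spectra were read over 350–700 nm and fit single-exponential; rate constants came from the nitrite series. At least triplicate, with ≥2 protein batches; mean ± SD.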

[2] = Autoxidation of the ferrous-dioxygen; format: biochemical, human
How it was run: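 Human Cygb WT and mutants were His-tagged, expressed in SoluBL21 cells and purified on Ni-NTA. Fe(II)-O2 was formed by excess dithionite reduction, then G25 gel filtration in aerobic buffer, mixed with prewarmed buffer at 37 °C and followed spectrally for 30–60 min. For two surface mutants, deoxy protein was made in a glovebox, desalted anaerobically and mixed 4:1 with O2-saturated buffer; read at 1 spectrum/s for 1000 s. At least triplicate; mean ± SD.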

Oleic acid = format: binding, human
How it was run: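 Oleate was titrated into ferric distal-His mutant globins with imidazole present: 250 μM, or a series of imidazole levels. Difference spectra were taken by subtracting the initial spectrum. The absorbance difference at the wavelength of largest change was fit against oleate concentration to give an apparent KD. Buffer was 100 mM sodium phosphate, pH 7.4, 25 °C.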

[3] = cited from earlier work
[4] = 37°C, 100 mM sodium phosphate, pH 7.4; cited from earlier work
[5] = 37°C, 100 mM sodium phosphate, pH 7.4; cited from earlier work; remark: listed apart in the source
[6] = 37°C, 100 mM sodium phosphate, pH 7.4
[7] = 37°C, 100 mM sodium phosphate, pH 7.4, decay fit to a two-exponential equation

Nitrite reductase reaction rate constant [1] [M⁻¹ s⁻¹]	Molecule	Autoxidation rate [2, 6] [min⁻¹]	further results
1.24 ± 0.18	T91D: human cytoglobin mutant Thr91 to Asp (protein, UniProt Q8WWM9 1-190, looked up, variant T91D) Cytoglobin: MEKVPGEMEIERRERSEELSEAERKAVQAMWARLYANCEDVGVAILVRFFVNFPSAKQYFSQFKHMEDPLEMERSPQLRKHACRVMGALNDVVENLHDPDKVSSVLALVGKAHALKHKVEPVYFKILSGVILEVVAEEFASDFPPETQRAWAKLRGLIYSHVTAAYKEVGWVQQVPNATTPPATLPSSGP	0.062 ± 0.005	–
0.66 ± 0.18	L108Q: human cytoglobin hydrophobic surface patch mutant Leu108 to Gln (protein, UniProt Q8WWM9 1-190, looked up, variant L108Q) Cytoglobin: MEKVPGEMEIERRERSEELSEAERKAVQAMWARLYANCEDVGVAILVRFFVNFPSAKQYFSQFKHMEDPLEMERSPQLRKHACRVMGALNTVVENLHDPDKVSSVLAQVGKAHALKHKVEPVYFKILSGVILEVVAEEFASDFPPETQRAWAKLRGLIYSHVTAAYKEVGWVQQVPNATTPPATLPSSGP	0.116 ± 0.051	–
3.76 ± 0.85	V105Y: human cytoglobin hydrophobic surface patch mutant Val105 to Tyr (protein, UniProt Q8WWM9 1-190, looked up, variant V105Y) Cytoglobin: MEKVPGEMEIERRERSEELSEAERKAVQAMWARLYANCEDVGVAILVRFFVNFPSAKQYFSQFKHMEDPLEMERSPQLRKHACRVMGALNTVVENLHDPDKVSSYLALVGKAHALKHKVEPVYFKILSGVILEVVAEEFASDFPPETQRAWAKLRGLIYSHVTAAYKEVGWVQQVPNATTPPATLPSSGP	0.107 ± 0.018	Fold increase in nitrite reduction rate constant versus Cygb WT [1]: 3 fold
0.90 ± 0.30	R84E: human cytoglobin surface mutant Arg84 to Glu (protein, UniProt Q8WWM9 1-190, looked up, variant R84E) Cytoglobin: MEKVPGEMEIERRERSEELSEAERKAVQAMWARLYANCEDVGVAILVRFFVNFPSAKQYFSQFKHMEDPLEMERSPQLRKHACEVMGALNTVVENLHDPDKVSSVLALVGKAHALKHKVEPVYFKILSGVILEVVAEEFASDFPPETQRAWAKLRGLIYSHVTAAYKEVGWVQQVPNATTPPATLPSSGP	–	Autoxidation rate constant for the fast phase [2, 7]: 2.362 ± 0.359^c min^−1; Autoxidation rate constant for the slower phase [2, 7]: 0.303 ± 0.037 min⁻¹; Share of the autoxidation decay accounted for by the fast phase ([2]; 37°C, 100 mM sodium phosphate, pH 7.4, two-exponential fit): 73 ± 12%; Fold increase in autoxidation rate constant as compared to WT ([2]; versus WT cytoglobin): roughly 10 fold
10.7 ± 2.1	H81W: human cytoglobin distal histidine His81(E7) to Trp mutant (protein, UniProt Q8WWM9 1-190, looked up, variant H81W) Cytoglobin: MEKVPGEMEIERRERSEELSEAERKAVQAMWARLYANCEDVGVAILVRFFVNFPSAKQYFSQFKHMEDPLEMERSPQLRKWACRVMGALNTVVENLHDPDKVSSVLALVGKAHALKHKVEPVYFKILSGVILEVVAEEFASDFPPETQRAWAKLRGLIYSHVTAAYKEVGWVQQVPNATTPPATLPSSGP	0.135 ± 0.034	–
0.65 ± 0.14	K116E: human cytoglobin surface mutant Lys116 to Glu (protein, UniProt Q8WWM9 1-190, looked up, variant K116E) Cytoglobin: MEKVPGEMEIERRERSEELSEAERKAVQAMWARLYANCEDVGVAILVRFFVNFPSAKQYFSQFKHMEDPLEMERSPQLRKHACRVMGALNTVVENLHDPDKVSSVLALVGKAHALEHKVEPVYFKILSGVILEVVAEEFASDFPPETQRAWAKLRGLIYSHVTAAYKEVGWVQQVPNATTPPATLPSSGP	0.366 ± 0.057	–
302 ± 55	Neuroglobin H64L: His-tagged neuroglobin distal histidine His64(E7) to Leu mutant (protein, UniProt Q9NPG2 1-151, looked up, variant H64L) Neuroglobin: MERPEPELIRQSWRAVSRSPLEHGTVLFARLFALEPDLLPLFQYNCRQFSSPEDCLSSPEFLDLIRKVMLVIDAAVTNVEDLSSLEEYLASLGRKHRAVGVKLSSFSTVGESLLYMLEKCLGPAFTPATRAAWSQLYGAVVQAMSRGWDGE	0.010 ± 0.004	–

Second part, the molecule before the results:

Molecule	Nitrite reductase reaction rate constant [1] [M⁻¹ s⁻¹]	Autoxidation rate [2, 6] [min⁻¹]	further results
H81A: human cytoglobin distal histidine His81(E7) to Ala mutant (protein, UniProt Q8WWM9 1-190, looked up, variant H81A) Cytoglobin: MEKVPGEMEIERRERSEELSEAERKAVQAMWARLYANCEDVGVAILVRFFVNFPSAKQYFSQFKHMEDPLEMERSPQLRKAACRVMGALNTVVENLHDPDKVSSVLALVGKAHALKHKVEPVYFKILSGVILEVVAEEFASDFPPETQRAWAKLRGLIYSHVTAAYKEVGWVQQVPNATTPPATLPSSGP	1100 ± 100	0.094 ± 0.038	Nitrite reductase reaction rate constant ([1]; listed as His81Ala): up to 1100 M^−1s^−1; Fold increase in nitrite reduction rate constant versus Cygb WT [1]: up to 1000 fold
H81L: human cytoglobin distal histidine His81(E7) to Leu mutant (protein, UniProt Q8WWM9 1-190, looked up, variant H81L) Cytoglobin: MEKVPGEMEIERRERSEELSEAERKAVQAMWARLYANCEDVGVAILVRFFVNFPSAKQYFSQFKHMEDPLEMERSPQLRKLACRVMGALNTVVENLHDPDKVSSVLALVGKAHALKHKVEPVYFKILSGVILEVVAEEFASDFPPETQRAWAKLRGLIYSHVTAAYKEVGWVQQVPNATTPPATLPSSGP	76 ± 16	0.314 ± 0.043	Nitrite reduction rate relative to Ngb H64L ([1]; relative to the Ngb H64L rate): about 25%; Fold increase in oleic acid KD versus WT (Oleic acid; versus Cygb WT): 4 fold
H81Q: human cytoglobin distal histidine His81(E7) to Gln mutant (protein, UniProt Q8WWM9 1-190, looked up, variant H81Q) Cytoglobin: MEKVPGEMEIERRERSEELSEAERKAVQAMWARLYANCEDVGVAILVRFFVNFPSAKQYFSQFKHMEDPLEMERSPQLRKQACRVMGALNTVVENLHDPDKVSSVLALVGKAHALKHKVEPVYFKILSGVILEVVAEEFASDFPPETQRAWAKLRGLIYSHVTAAYKEVGWVQQVPNATTPPATLPSSGP	210 ± 44	0.019 ± 0.005	Change of oleic acid binding (apparent KD) in the presence of imidazole (Oleic acid; several saturating concentrations of imidazole (Figure 5)): slight upwards trend
zebrafish Cygb1: zebrafish cytoglobin 1, a five-coordinate native globin (protein, UniProt Q8UUR3 1-174, looked up) Cytoglobin-1: MEGDGGVQLTQSPDSLTEEDVCVIQDTWKPVYAERDNAGVAVLVRFFTNFPSAKQYFEHFRELQDPAEMQQNAQLKEHGQRVLNALNTLVENLRDADKLNTIFNQMGKSHALRHKVDPVYFKILAGVILEVLVEAFPQCFSPAEVQSSWSKLMGILYWQMNRVYAEVGWENSKK	–	–	Lipid binding [3]: do not show appreciable lipid binding
Neuroglobin Wild-type: wild-type human neuroglobin (protein, UniProt Q9NPG2 1-151, looked up) Neuroglobin: MERPEPELIRQSWRAVSRSPLEHGTVLFARLFALEPDLLPLFQYNCRQFSSPEDCLSSPEFLDHIRKVMLVIDAAVTNVEDLSSLEEYLASLGRKHRAVGVKLSSFSTVGESLLYMLEKCLGPAFTPATRAAWSQLYGAVVQAMSRGWDGE	–	–	Nitrite reductase reaction rate constant [4]: 0.52 ± 0.19^d M^−1s^−1; Autoxidation rate [5]: 0.23 ± 0.03^b min^−1
Neuroglobin H64Q: human neuroglobin distal histidine His64(E7) to Gln mutant (protein, UniProt Q9NPG2 1-151, looked up, variant H64Q) Neuroglobin: MERPEPELIRQSWRAVSRSPLEHGTVLFARLFALEPDLLPLFQYNCRQFSSPEDCLSSPEFLDQIRKVMLVIDAAVTNVEDLSSLEEYLASLGRKHRAVGVKLSSFSTVGESLLYMLEKCLGPAFTPATRAAWSQLYGAVVQAMSRGWDGE	–	–	Nitrite reductase reaction rate constant [4]: 387 ± 21^d M^−1s^−1; Autoxidation rate [5]: 0.010 ± 0.002^b min^−1
Neuroglobin H64W: human neuroglobin distal histidine His64(E7) to Trp mutant (protein, UniProt Q9NPG2 1-151, looked up, variant H64W) Neuroglobin: MERPEPELIRQSWRAVSRSPLEHGTVLFARLFALEPDLLPLFQYNCRQFSSPEDCLSSPEFLDWIRKVMLVIDAAVTNVEDLSSLEEYLASLGRKHRAVGVKLSSFSTVGESLLYMLEKCLGPAFTPATRAAWSQLYGAVVQAMSRGWDGE	–	–	Nitrite reductase reaction rate constant [4]: 7.6 ± 1.3^d M^−1s^−1; Autoxidation rate [5]: 0.076 ± 0.006^b min^−1
Neuroglobin H64A: human neuroglobin distal histidine His64(E7) to Ala mutant (protein, UniProt Q9NPG2 1-151, looked up, variant H64A) Neuroglobin: MERPEPELIRQSWRAVSRSPLEHGTVLFARLFALEPDLLPLFQYNCRQFSSPEDCLSSPEFLDAIRKVMLVIDAAVTNVEDLSSLEEYLASLGRKHRAVGVKLSSFSTVGESLLYMLEKCLGPAFTPATRAAWSQLYGAVVQAMSRGWDGE	–	–	Nitrite reductase reaction rate constant [4]: 1120 ± 140^d M^−1s^−1; Autoxidation rate [5]: 0.066 ± 0.005^b min^−1
